Results on two molecules are retold here after article PMC11078046 (JBMR Plus, 2024).

For data set [1] the following is noted: humans, given intravenously; cited from earlier work.
The subject of data set [2] is thyroparathyroidectomized (TPTx) rats. The data set is described as follows: TPTx rat 28-day efficacy study. The class given is in vivo, Sprague–Dawley rats. Particulars: daily SC 10 nmol/kg. The method in brief: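 Female thyroparathyroidectomised Crl-CD SD rats, 215–290 g, randomised on baseline serum calcium and body weight after 9 days of acclimation. Daily SC dosing in PBS (1 mL/kg) for 28 days. Jugular serum taken in two alternating cohorts on days 1, 12 and 27 at 0, 2, 6, 10 and 24 h, run on a Hitachi 7180 analyser (n = 5/cohort). Urine n = 10/group. Distal femur BMD by pQCT, n = 10/group.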

Data set [3] has the same test system. The experiment in a line: TPTx rat 7-day efficacy study. The class given is in vivo, Sprague–Dawley rats. The method in brief: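 Female TPTx SD rats, 250–300 g, randomised on baseline calcium and weight (n = 12). Daily SC dosing in PBS (1 mL/kg) for 7 days. Day-1 jugular serum drawn from two cohorts at 0, 2, 6, 10, 18 and 24 h; calcium and phosphate measured on a Hitachi 7180. Predose serum on days −6, 4 and 7 assayed by osteocalcin, PINP and CTX-I ELISAs.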

Regarding “PTH: endogenous human polypeptide, 84 amino acids in length”, in data set [1], the plasma half-life entry was “less than 10 min”.

B1: PTH(1-84): Recombinant human PTH(1-84), Natpara (Takeda); native parathyroid hormone comparator (protein, UniProt P01270 32-115, looked up)
Parathyroid hormone: SVSEIQLMHNLGKHLNSMERVEWLRKKLQDVHNFVALGAPLAPRDAGSQRPRKKEDNVLVESHEKSLGEADKADVNVLTKAKSQ
modifications: Parathyroid hormone
For the molecule B1, the “bone remodeling markers (osteocalcin, CTX, PINP)” value in data set [2] was “increased serum concentrations of osteocalcin and CTX, but had only minimal effect on PINP”. In data set [2] (28 days), the “BMD, cortical region of the diaphysis (pQCT)” value is “small but statistically significant decrease in BMD”. Moreover, the serum calcium result in data set [2] (28 days, days 1, 12, 27) is recorded as “no increase or only small increases in serum calcium”. The “BMD, distal femur metaphysis (pQCT)” value in data set [2] (28 days, vs TPTx: vehicle) is reported as “unchanged or slightly increased”. The “urinary calcium (creatinine-normalized)” value in data set [2] (days 1, 14, 27) is “not significantly increased”. For the same molecule, the serum phosphate result in data set [2] (days 12 and 27) is listed as “much smaller decrease in serum phosphate”. Moreover, the “serum calcium, day 1 after first dose” value in data set [3] (SC 3 nmol/kg, 0–24 h) is listed as “unaffected”. Besides, the “bone formation markers osteocalcin and PINP” value in data set [3] (daily SC 3 nmol/kg, serum, days 4 and 7) is given as “only induced a small increase”. In data set [3] (daily SC 3 nmol/kg, three timepoints), the “serum phosphate, days 4 and 7” value is reported as “only transiently lower serum phosphate at the 2 h timepoints”.
